Reference: ChEMBL document CHEMBL1275589, “Molecular epidemiology, sequence types, and plasmid analyses of KPC-producing Klebsiella pneumoniae strains in Israel” (2010)
≈ marks a conversion by molar mass, not a printed value.

What was measured:
Klebsiella pneumoniae [1] = test: Antimicrobial activity against carbapenem-resistant KPC-2 producing Klebsiella pneumoniae 365 ST 376 expressing beta-lactamase SHV-1, CTX-M-15 and OXA-4 by agar dilution method
Klebsiella pneumoniae [2] = test: Antimicrobial activity against carbapenem-resistant KPC-2 producing Klebsiella pneumoniae 469 ST 277 expressing beta-lactamase SHV-27, CTX-M-15 and OXA-4 by agar dilution method; assay type: functional
Klebsiella pneumoniae [3] = test: Antimicrobial activity against carbapenem-resistant KPC-2 producing Klebsiella pneumoniae 588 ST 340 expressing beta-lactamase TEM-1 and SHV-11 by agar dilution method; assay type: functional
Klebsiella pneumoniae [4] = test: Antimicrobial activity against carbapenem-resistant KPC-2 producing Klebsiella pneumoniae 525 ST 376 expressing beta-lactamase SHV-1 by agar dilution method; assay type: functional
Klebsiella pneumoniae [5] = test: Antimicrobial activity against carbapenem-resistant KPC-2 producing Klebsiella pneumoniae 475 transformant by agar dilution method; assay type: functional
Klebsiella pneumoniae [6] = test: Antimicrobial activity against carbapenem-resistant KPC-2 producing Klebsiella pneumoniae 526 ST 376 expressing beta-lactamase SHV-1 by agar dilution method; assay type: functional
Klebsiella pneumoniae [7] = test: Antimicrobial activity against carbapenem-resistant KPC-2 producing Klebsiella pneumoniae 531 ST 376 expressing beta-lactamase SHV-1 by agar dilution method; assay type: functional
Klebsiella pneumoniae [8] = test: Antimicrobial activity against KPC-3 producing Klebsiella pneumoniae 557 transformant by agar dilution method; assay type: functional
Klebsiella pneumoniae [9] = test: Antimicrobial activity against KPC-3 producing Klebsiella pneumoniae 549 ST 327 expressing beta-lactamase TEM-1 and CTX-M-2 by agar dilution method; assay type: functional
Klebsiella pneumoniae [10] = test: Antimicrobial activity against carbapenem-resistant KPC-2 producing Klebsiella pneumoniae 523 transformant by agar dilution method; assay type: functional
Escherichia coli [11] = test: Antimicrobial activity against Escherichia coli Genehogs by agar dilution method; assay type: functional
Method in brief: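 Carbapenem MICs by agar dilution, interpreted per CLSI. FDA Enterobacteriaceae breakpoints applied: susceptible ≤2 μg/ml, intermediate 4 μg/ml, resistant ≥8 μg/ml. Transformants were made in recipient E. coli GeneHogs with purified plasmid DNA.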

Klebsiella pneumoniae [12] = test: Antimicrobial activity against carbapenem-resistant KPC-2 producing Klebsiella pneumoniae 588 transformant by agar dilution method; assay type: functional
Klebsiella pneumoniae [13] = test: Antimicrobial activity against KPC-3 producing Klebsiella pneumoniae 549 transformant by agar dilution method; assay type: functional
Klebsiella pneumoniae [14] = test: Antimicrobial activity against carbapenem-resistant KPC-2 producing Klebsiella pneumoniae 365 transformant by agar dilution method; assay type: functional
Klebsiella pneumoniae [15] = test: Antimicrobial activity against KPC-3 producing Klebsiella pneumoniae 557 ST 258 expressing beta-lactamase TEM-1 by agar dilution method
Klebsiella pneumoniae [16] = test: Antimicrobial activity against carbapenem-resistant KPC-2 producing Klebsiella pneumoniae 525 transformant by agar dilution method; assay type: functional
Klebsiella pneumoniae [17] = test: Antimicrobial activity against carbapenem-resistant KPC-2 producing Klebsiella pneumoniae 523 ST 340 expressing beta-lactamase TEM-1, SHV-11 and OXA-2 by agar dilution method; assay type: functional
Klebsiella pneumoniae [18] = test: Antimicrobial activity against carbapenem-resistant KPC-2 producing Klebsiella pneumoniae 526 transformant by agar dilution method; assay type: functional
Klebsiella pneumoniae [19] = test: Antimicrobial activity against carbapenem-resistant KPC-2 producing Klebsiella pneumoniae 531 transformant by agar dilution method; assay type: functional
Klebsiella pneumoniae [20] = test: Antimicrobial activity against carbapenem-resistant KPC-2 producing Klebsiella pneumoniae 469 transformant by agar dilution method; assay type: functional
Klebsiella pneumoniae [21] = test: Antimicrobial activity against carbapenem-resistant KPC-2 producing Klebsiella pneumoniae 475 ST 277 expressing beta-lactamase SHV-27, CTX-M-15 and OXA-4 by agar dilution method; assay type: functional
Klebsiella pneumoniae [22] = test: Antimicrobial activity against carbapenem-resistant KPC-2 producing Klebsiella pneumoniae 525 ST 376 expressing beta-lactamase SHV-1 by Etest; assay type: functional
Klebsiella pneumoniae [23] = test: Antimicrobial activity against carbapenem-resistant KPC-2 producing Klebsiella pneumoniae 523 ST 340 expressing beta-lactamase TEM-1, SHV-11 and OXA-2 by Etest; assay type: functional
Klebsiella pneumoniae [24] = test: Antimicrobial activity against carbapenem-resistant KPC-2 producing Klebsiella pneumoniae 531 ST 376 expressing beta-lactamase SHV-1 by Etest; assay type: functional
Klebsiella pneumoniae [25] = test: Antimicrobial activity against carbapenem-resistant KPC-2 producing Klebsiella pneumoniae 523 transformant by Etest; assay type: functional
Klebsiella pneumoniae [26] = test: Antimicrobial activity against carbapenem-resistant KPC-2 producing Klebsiella pneumoniae 525 transformant by Etest; assay type: functional
Klebsiella pneumoniae [27] = test: Antimicrobial activity against carbapenem-resistant KPC-2 producing Klebsiella pneumoniae 469 transformant by Etest; assay type: functional
Klebsiella pneumoniae [28] = test: Antimicrobial activity against carbapenem-resistant KPC-2 producing Klebsiella pneumoniae 475 transformant by Etest; assay type: functional
Klebsiella pneumoniae [29] = test: Antimicrobial activity against carbapenem-resistant KPC-2 producing Klebsiella pneumoniae 526 ST 376 expressing beta-lactamase SHV-1 by Etest; assay type: functional
Escherichia coli [30] = test: Antimicrobial activity against Escherichia coli Genehogs by Etest; assay type: functional
Klebsiella pneumoniae [31] = test: Antimicrobial activity against carbapenem-resistant KPC-2 producing Klebsiella pneumoniae 469 ST 277 expressing beta-lactamase SHV-27, CTX-M-15 and OXA-4 by Etest; assay type: functional
Klebsiella pneumoniae [32] = test: Antimicrobial activity against KPC-3 producing Klebsiella pneumoniae 557 transformant by Etest; assay type: functional
Klebsiella pneumoniae [33] = test: Antimicrobial activity against carbapenem-resistant KPC-2 producing Klebsiella pneumoniae 531 transformant by Etest; assay type: functional
Klebsiella pneumoniae [34] = test: Antimicrobial activity against carbapenem-resistant KPC-2 producing Klebsiella pneumoniae 475 ST 277 expressing beta-lactamase SHV-27, CTX-M-15 and OXA-4 by Etest; assay type: functional
Klebsiella pneumoniae [35] = test: Antimicrobial activity against KPC-3 producing Klebsiella pneumoniae 549 ST 327 expressing beta-lactamase TEM-1 and CTX-M-2 by Etest; assay type: functional
Klebsiella pneumoniae [36] = test: Antimicrobial activity against KPC-3 producing Klebsiella pneumoniae 549 transformant by Etest; assay type: functional
Klebsiella pneumoniae [37] = test: Antimicrobial activity against carbapenem-resistant KPC-2 producing Klebsiella pneumoniae 526 transformant by Etest; assay type: functional
Klebsiella pneumoniae [38] = test: Antimicrobial activity against carbapenem-resistant KPC-2 producing Klebsiella pneumoniae 588 ST 340 expressing beta-lactamase TEM-1 and SHV-11 by Etest; assay type: functional
Klebsiella pneumoniae [39] = test: Antimicrobial activity against carbapenem-resistant KPC-2 producing Klebsiella pneumoniae 588 transformant by Etest; assay type: functional
Klebsiella pneumoniae [40] = test: Antimicrobial activity against carbapenem-resistant KPC-2 producing Klebsiella pneumoniae 365 transformant by Etest; assay type: functional

| Compound | MIC (Klebsiella pneumoniae [1]) | MIC (Klebsiella pneumoniae [2]) | MIC (Klebsiella pneumoniae [3]) | MIC (Klebsiella pneumoniae [4]) | MIC (Klebsiella pneumoniae [5]) | MIC (Klebsiella pneumoniae [6]) | MIC (Klebsiella pneumoniae [7]) | MIC (Klebsiella pneumoniae [8]) | MIC (Klebsiella pneumoniae [9]) | MIC (Klebsiella pneumoniae [10]) | MIC (Escherichia coli [11]) | MIC (Klebsiella pneumoniae [12]) | MIC (Klebsiella pneumoniae [13]) | MIC (Klebsiella pneumoniae [14]) | MIC (Klebsiella pneumoniae [15]) | MIC (Klebsiella pneumoniae [16]) | MIC (Klebsiella pneumoniae [17]) | MIC (Klebsiella pneumoniae [18]) | MIC (Klebsiella pneumoniae [19]) | MIC (Klebsiella pneumoniae [20]) | also measured |
| --- | --- | --- | --- | --- | --- | --- | --- | --- | --- | --- | --- | --- | --- | --- | --- | --- | --- | --- | --- | --- | --- |
| C[C@@H](O)[C@H]1C(=O)N2C(C(=O)O)=C(SCCNC=N)C[C@H]12 [IMIPENEM ANHYDROUS] | 32 µg/mL (≈ 107 µM) | 32 µg/mL (≈ 107 µM) | 32 µg/mL (≈ 107 µM) | 32 µg/mL (≈ 107 µM) | 8 µg/mL (≈ 26.7 µM) | 32 µg/mL (≈ 107 µM) | 32 µg/mL (≈ 107 µM) | 4 µg/mL (≈ 13.4 µM) | 0.75 µg/mL (≈ 2.51 µM) | 8 µg/mL (≈ 26.7 µM) | 0.094 µg/mL (≈ 0.314 µM) | 8 µg/mL (≈ 26.7 µM) | 4 µg/mL (≈ 13.4 µM) | 8 µg/mL (≈ 26.7 µM) | 128 µg/mL (≈ 428 µM) | 4 µg/mL (≈ 13.4 µM) | 32 µg/mL (≈ 107 µM) | 8 µg/mL (≈ 26.7 µM) | 4 µg/mL (≈ 13.4 µM) | 8 µg/mL (≈ 26.7 µM) | MIC (Klebsiella pneumoniae [21]): 32 µg/mL (≈ 107 µM) |
| C[C@H]1COc2c(N3CCN(C)CC3)c(F)cc3c(=O)c(C(=O)O)cn1c23.C[C@H]1COc2c(N3CCN(C)CC3)c(F)cc3c(=O)c(C(=O)O)cn1c23.O [LEVOFLOXACIN] | > 8 µg/mL | < 0.25 µg/mL | > 8 µg/mL | > 8 µg/mL | < 0.12 µg/mL | > 8 µg/mL | > 8 µg/mL | < 0.25 µg/mL | > 8 µg/mL | 0.25 µg/mL | 0.006 µg/mL | < 0.12 µg/mL | < 0.25 µg/mL | < 0.12 µg/mL | > 8 µg/mL | < 0.25 µg/mL | > 8 µg/mL | < 0.12 µg/mL | < 0.25 µg/mL | < 0.25 µg/mL | – |
| C[C@@H](O)[C@H]1C(=O)N2C(C(=O)O)=C(S[C@@H]3CN[C@H](C(=O)N(C)C)C3)[C@H](C)[C@H]12 [MEROPENEM] | 64 µg/mL (≈ 167 µM) | 32 µg/mL (≈ 83.4 µM) | 64 µg/mL (≈ 167 µM) | 64 µg/mL (≈ 167 µM) | 4 µg/mL (≈ 10.4 µM) | 64 µg/mL (≈ 167 µM) | 64 µg/mL (≈ 167 µM) | 4 µg/mL (≈ 10.4 µM) | 8 µg/mL (≈ 20.9 µM) | 4 µg/mL (≈ 10.4 µM) | 0.012 µg/mL (≈ 0.0313 µM) | 4 µg/mL (≈ 10.4 µM) | 2 µg/mL (≈ 5.22 µM) | 4 µg/mL (≈ 10.4 µM) | 128 µg/mL (≈ 334 µM) | 4 µg/mL (≈ 10.4 µM) | 32 µg/mL (≈ 83.4 µM) | 4 µg/mL (≈ 10.4 µM) | 4 µg/mL (≈ 10.4 µM) | 4 µg/mL (≈ 10.4 µM) | MIC (Klebsiella pneumoniae [21]): 64 µg/mL (≈ 167 µM) |
| COLISTIN | – | – | – | – | – | – | – | – | – | – | – | – | – | – | – | – | – | – | – | – | MIC (Klebsiella pneumoniae [22]): 0.125 µg/mL; MIC (Klebsiella pneumoniae [23]): 0.125 µg/mL; MIC (Klebsiella pneumoniae [24]): 0.125 µg/mL; MIC (Klebsiella pneumoniae [25]): 0.047 µg/mL; MIC (Klebsiella pneumoniae [26]): 0.032 µg/mL; MIC (Klebsiella pneumoniae [27]): 0.032 µg/mL; MIC (Klebsiella pneumoniae [28]): 0.032 µg/mL; MIC (Klebsiella pneumoniae [29]): 0.125 µg/mL; MIC (Escherichia coli [30]): 0.125 µg/mL; MIC (Klebsiella pneumoniae [31]): 0.125 µg/mL; MIC (Klebsiella pneumoniae [32]): 0.032 µg/mL; MIC (Klebsiella pneumoniae [33]): 0.032 µg/mL; MIC (Klebsiella pneumoniae [34]): 0.19 µg/mL; MIC (Klebsiella pneumoniae [35]): 0.125 µg/mL; MIC (Klebsiella pneumoniae [36]): 0.032 µg/mL; MIC (Klebsiella pneumoniae [37]): 0.032 µg/mL; MIC (Klebsiella pneumoniae [38]): 0.19 µg/mL; MIC (Klebsiella pneumoniae [39]): 0.047 µg/mL; MIC (Klebsiella pneumoniae [40]): 0.032 µg/mL |
| GENTAMICIN | – | > 16 µg/mL | < 1 µg/mL | < 1 µg/mL | > 16 µg/mL | < 1 µg/mL | < 1 µg/mL | < 1 µg/mL | > 16 µg/mL | 2 µg/mL | < 1 µg/mL | 2 µg/mL | < 1 µg/mL | < 1 µg/mL | – | < 1 µg/mL | > 16 µg/mL | < 1 µg/mL | < 1 µg/mL | > 16 µg/mL | MIC (Klebsiella pneumoniae [21]): > 16 µg/mL |
